Test results: ChEMBL document CHEMBL1944532, “Synthesis and evaluation of anticancer activity of some novel 6-aryl-2-(p-sulfamylphenyl)-pyridazin-3(2H)-ones” (Eur J Med Chem, 2012)
Activity calls are given as the source filed them. The calls are words filed in the database; no cut-off is given here.

Tests used:
UACC-257 = experiment: Cytotoxicity against human UACC257 cells after 48 hrs by SRB assay; assay type: functional; conditions: UACC-257, 48 h
Procedure, shortened: (§1)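 NCI 60-cell-line five-dose screen. Cells were grown in 1640 medium with 5% fetal calf serum and 2 mM L-glutamine, with inoculum density set by cell line, and pre-incubated 24 h. Compound in DMSO was added at 10^-4 to 10^-8 M (10-fold steps) with 48 h continuous exposure. Growth was read by SRB protein assay, and GI50, TGI and LC50 were derived from dose-response.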

MDA-MB-435 [1] = experiment: Cytotoxicity against human MDA-MB-435 cells after 48 hrs by SRB assay; assay type: functional; conditions: MDA-MB-435, 48 h
Procedure, shortened: (§2)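 NCI five-dose screen on the ~60-line human tumor panel. Cells grown in RPMI-1640 with 5% fetal calf serum and 2 mM L-glutamine, seeded at line-dependent density and preincubated 24 h. Compound added from DMSO at 10-fold dilutions from 10^-4 to 10^-8 M, continuous exposure 48 h. Growth read by sulforhodamine B protein stain. GI50, TGI and LC50 derived per line.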

SN12C = experiment: Cytotoxicity against human SN12C cells after 48 hrs by SRB assay; assay type: functional; procedure, shortened: as §1
SK-OV-3 = experiment: Cytotoxicity against human SKOV3 cells after 48 hrs by SRB assay; assay type: functional; conditions: SK-OV-3, 48 h; procedure, shortened: as §1
NCI/ADR-RES = experiment: Cytotoxicity against human NCI/ADR-RES cells after 48 hrs by SRB assay; assay type: functional; procedure, shortened: as §2
HCT-116 = experiment: Cytotoxicity against human HCT116 cells after 48 hrs by SRB assay; assay type: functional; conditions: HCT-116, 48 h
Procedure, shortened: (§3)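 NCI ~60-line panel in RPMI-1640 with 5% fetal calf serum and 2 mM L-glutamine, pre-incubated 24 h. Compound in DMSO tested at five 10-fold concentrations (10^-4 to 10^-8 M) with 48 h continuous exposure. Growth measured by sulforhodamine B protein assay. GI50 (50% net growth inhibition), TGI (total inhibition) and LC50 (50% net cell death) derived from dose-response.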

DU-145 = experiment: Cytotoxicity against human DU145 cells assessed as cell growth at 10 uM after 48 hrs by SRB assay; assay type: functional; conditions: DU-145, 48 h, read-out: Activity
Procedure, shortened: (§4)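 NCI primary single-dose screen at 10^-5 M against the ~60 human tumour cell line panel. Cells grown in RPMI-1640 with 5% fetal calf serum and 2 mM L-glutamine and pre-incubated 24 h before compound addition. Compound added from DMSO solution with 48 h exposure. Growth read by sulforhodamine B protein staining.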

M14 = experiment: Cytotoxicity against human M14 cells after 48 hrs by SRB assay; assay type: functional; conditions: M14, 48 h; procedure, shortened: as §2
OVCAR-4 = experiment: Cytotoxicity against human OVCAR4 cells after 48 hrs by SRB assay; assay type: functional; conditions: OVCAR-4, 48 h; procedure, shortened: as §2
[2] = Toxicity in ip dosed athymic nude mouse assessed as body weight loss after 2 weeks; assay type: organism-based; conditions: in vivo
Procedure, shortened: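 Maximum tolerated dose determination in athymic nude mice. Single ip injection of 400, 200 or 100 mg/kg, one mouse per dose. Compound solubilized in DMSO. Feed and water ad libitum. Mice observed 2 weeks for body weight loss, lethality and other toxicity signs; sacrificed if weight loss exceeds 20%.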

SNB-75 = experiment: Cytotoxicity against human SNB75 cells after 48 hrs by SRB assay; assay type: functional; conditions: SNB-75, 48 h; procedure, shortened: as §1
CCRF-CEM = experiment: Cytotoxicity against human CCRF-CEM cells after 48 hrs by SRB assay; assay type: functional; procedure, shortened: as §3
786-0 = experiment: Cytotoxicity against human 786-0 cells after 48 hrs by SRB assay; assay type: functional; conditions: 786-0, 48 h; procedure, shortened: as §3
ACHN = experiment: Cytotoxicity against human ACHN cells after 48 hrs by SRB assay; assay type: functional; procedure, shortened: as §3
HCC 2998 = experiment: Cytotoxicity against human HCC2998 cells assessed as cell growth at 10 uM after 48 hrs by SRB assay; assay type: functional; conditions: HCC 2998, 48 h, read-out: Activity; procedure, shortened: as §4
MDA-MB-435 [3] = experiment: Cytotoxicity against human MDA-MB-435 cells assessed as cell growth at 10 uM after 48 hrs by SRB assay; assay type: functional; conditions: MDA-MB-435, 48 h, read-out: Activity
Procedure, shortened: (§5)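 NCI primary single-dose screen at 10^-5 M against the full panel of about 60 human tumor cell lines. Cells were in RPMI-1640 with 5% fetal calf serum and 2 mM L-glutamine and preincubated 24 h. Compound was given in DMSO with 48 h exposure. Growth was estimated by sulforhodamine B protein assay.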

RXF 393 = experiment: Cytotoxicity against human RXF393 cells after 48 hrs by SRB assay; assay type: functional; conditions: RXF 393, 48 h; procedure, shortened: as §2
NCI-H23 [4] = experiment: Cytotoxicity against human NCI-H23 cells assessed as cell growth at 10 uM after 48 hrs by SRB assay; assay type: functional; conditions: NCI-H23, 48 h, read-out: Activity; procedure, shortened: as §5
NCI-H23 [5] = experiment: Cytotoxicity against human NCI-H23 cells after 48 hrs by SRB assay; assay type: functional; conditions: NCI-H23, 48 h; procedure, shortened: as §2
SW-620 = experiment: Antitumor activity against human SW620 cells implanted in mouse dosed qd for 4 days by formazan dye-based hollow fiber assay; assay type: functional, organism-based
Procedure, shortened: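 Cells grown inside polyvinylidene fluoride hollow fibers; each line implanted into both intraperitoneal and subcutaneous compartments in mice. Compound given ip at two doses on a QD x 4 schedule. Fibers then recovered and viable cell mass measured by formazan dye conversion. Scored 2 per dose giving ≥50% reduction in viable cell mass (%T/C 50).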

A498 = experiment: Cytotoxicity against human A498 cells after 48 hrs by SRB assay; assay type: functional; conditions: A498, 48 h; procedure, shortened: as §3
SK-MEL-2 = experiment: Cytotoxicity against human SK-MEL-2 cells after 48 hrs by SRB assay; assay type: functional; conditions: SK-MEL-2, 48 h; procedure, shortened: as §2

CCc1ccc(-c2ccc(=O)n(-c3ccc(S(N)(=O)=O)cc3)n2)cc1
LC50 (UACC-257): > 100 µM | GI50 (UACC-257; read-out: GI50): > 100 µM | GI50 (UACC-257; read-out: pGI50 (converted)): > 100 µM | TGI (UACC-257; read-out: pTGI): > 100 µM | LC50 (MDA-MB-435 [1]): > 100 µM | GI50 (MDA-MB-435 [1]; read-out: GI50): 0.223 µM | GI50 (MDA-MB-435 [1]; read-out: pGI50 (converted)): 0.224 µM | TGI (MDA-MB-435 [1]; read-out: pTGI (converted)): 2.19 µM | LC50 (SN12C): > 100 µM | GI50 (SN12C; read-out: GI50): 5.84 µM | GI50 (SN12C; read-out: pGI50 (converted)): 5.89 µM | TGI (SN12C; read-out: pTGI): > 100 µM | LC50 (SK-OV-3): > 100 µM | GI50 (SK-OV-3; read-out: GI50): 4.02 µM | GI50 (SK-OV-3; read-out: pGI50 (converted)): 3.98 µM | TGI (SK-OV-3; read-out: pTGI): > 100 µM | LC50 (NCI/ADR-RES): > 100 µM | GI50 (NCI/ADR-RES; read-out: GI50): 0.314 µM | GI50 (NCI/ADR-RES; read-out: pGI50 (converted)): 0.316 µM | TGI (NCI/ADR-RES; read-out: pTGI (converted)): 12.9 µM | LC50 (concentration causing 50% net cell death) (HCT-116): > 100 µM | GI50 (HCT-116; read-out: GI50): 0.535 µM | GI50 (HCT-116; read-out: pGI50 (converted)): 0.537 µM | TGI (HCT-116; read-out: pTGI (converted)): 19.1 µM | growth at 10 µM (DU-145): 59.6% | LC50 (M14): > 100 µM | GI50 (M14; read-out: GI50): 0.335 µM | GI50 (M14; read-out: pGI50 (converted)): 0.339 µM | TGI (M14; read-out: pTGI (converted)): 4.9 µM | LC50 (OVCAR-4): > 100 µM | GI50 (OVCAR-4; read-out: GI50): > 100 µM | GI50 (OVCAR-4; read-out: pGI50 (converted)): > 100 µM | TGI (OVCAR-4; read-out: pTGI): > 100 µM | MTD at 336 h [2]: 400 mg/kg | LC50 (SNB-75): > 100 µM | GI50 (SNB-75; read-out: GI50): 1.76 µM | GI50 (SNB-75; read-out: pGI50 (converted)): 1.74 µM | TGI (SNB-75; read-out: pTGI (converted)): 28.8 µM | LC50 (CCRF-CEM): > 100 µM | GI50 (CCRF-CEM; read-out: GI50): 0.786 µM | GI50 (CCRF-CEM; read-out: pGI50 (converted)): 0.794 µM | TGI (CCRF-CEM; read-out: pTGI): > 100 µM | LC50 (50% net cell kill) (786-0): > 100 µM | GI50 (786-0; read-out: GI50): 10.2 µM | GI50 (786-0; read-out: pGI50 (converted)): 10.2 µM | TGI (786-0; read-out: pTGI (converted)): 63.1 µM | GI50 (ACHN): 10.5 µM | CC50 (ACHN; read-out: pLC50 (the source's name) (converted)): > 100 µM | TGI (ACHN; read-out: pTGI): > 100 µM | growth at 10 µM (HCC 2998): 53.9% | growth at 10 µM (MDA-MB-435 [3]): -17.9% | LC50 (RXF 393): > 100 µM | GI50 (RXF 393; read-out: GI50): 3.51 µM | GI50 (RXF 393; read-out: pGI50 (converted)): 3.55 µM | TGI (RXF 393; read-out: pTGI (converted)): 28.2 µM | growth at 10 µM (NCI-H23 [4]): 59.9% | LC50 (NCI-H23 [5]): > 100 µM | GI50 (NCI-H23 [5]; read-out: GI50): 16.9 µM | GI50 (NCI-H23 [5]; read-out: pGI50 (converted)): 17 µM | TGI (NCI-H23 [5]; read-out: pTGI): > 100 µM | Activity (SW-620): inactive | LC50 (A498): > 100 µM | GI50 (A498; read-out: GI50): 1.97 µM | GI50 (A498; read-out: pGI50 (converted)): 1.95 µM | TGI (A498; read-out: pTGI (converted)): 38 µM | LC50 (SK-MEL-2): > 100 µM | GI50 (SK-MEL-2; read-out: GI50): 10.7 µM | GI50 (SK-MEL-2; read-out: pGI50 (converted)): 10.7 µM | TGI (SK-MEL-2; read-out: pTGI (converted)): 72.4 µM
